The source of these data is ChEMBL document CHEMBL4808255, “Design, synthesis, and target identification of new hypoxia-inducible factor 1 (HIF-1) inhibitors containing 1-alkyl-1H-pyrazole-3-carboxamide moiety” (Bioorg Med Chem, 2021).

Activity calls are given as the source filed them. The calls are words filed in the database; no cut-off is given here.

What is called IC50 is the concentration at which inhibition is half-maximal.

For data set [1], the target named is T1, Hypoxia-inducible factor 1-alpha (Homo sapiens, UniProt Q16665). The data set is described as follows: Inhibition of hypoxia-induced HIF1 alpha transcriptional activity in human HeLa cells transfected with luciferase reporter containing of HRE assessed as reduction in luciferase activity incubated for 1 hrs under normoxic condition followed by incubation under hypoxic condition for 24 hrs by luciferase reporter gene assay. It counts as cell-based. (In a reporter assay the amount or activity of a reporter protein is the signal.)

For data set [2], the target named is ATP synthase F(1) complex subunit beta, mitochondrial (Homo sapiens) (UniProt P06576). Kind of data set: Competitive binding affinity to ATP5B in human HeLa cell mitochondrial fraction in presence of KUSC-5051 by LC-MS/MS analysis. Particulars: Mitochondria. An outline of the steps:
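HeLa S3 lysate fractionated into debris (1 mg/mL), mitochondrial (0.8 mg/mL) and cytosol (0.6 mg/mL) fractions. Fractions incubated with DMSO or 300 μM competitor, with or without 30 μM photoaffinity probe, 1 h at 37 °C, then UV 365 nm for 30 min. Click labeling, NeutrAvidin enrichment, SDS-PAGE. The ~60 kDa band was trypsin-digested 12 h at 37 °C for LC-MS/MS, with confirmation by anti-ATP5B western blot.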

The test system of data set [3] is HeLa. Kind of data set: Inhibition of mitochondrial complex V in human HeLa cells assessed as reduction in oxygen consumption rate at 0.1 to 1 uM for 1.5 hrs cells pretreated with FCCP/antimycin A/rotenone by XF mito stress test assay. It counts as cell-based. Particulars: dose 0.1-1 µM. The method in brief:
(§1)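 HeLa cells at 80–90% confluency equilibrated 1.5 h at 37 °C without CO₂. OCR recorded at baseline and after sequential injections: compound (0.1, 1, 10 μM) or oligomycin 0.5 μM, then FCCP 0.5 μM, then rotenone/antimycin A (0.5 μM each). Seahorse XF analyzer; n = 6, mean ± SEM.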

Another data set deals with HeLa S3. Kind of data set: Cytotoxicity against human HeLa S3 cells assessed as reduction in cell viability incubated for 72 hrs by cell proliferation assay. It counts as functional, cell-based. Conditions: HeLa S3, 72 h. The method in brief: (§2)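 Cells seeded at 1.5 × 10³ per well and grown 24 h, then exposed to solvent or serial dilutions of test compound for 72 h. Viability read with Cell Counting Kit-8. Triplicate wells (n = 3); representative of two independent experiments.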

The target in data set [4] is ATP synthase F(1) complex catalytic subunit beta, mitochondrial (Bos taurus) (UniProt P00829). Kind of data set: Inhibition of ATP5B in bovine heart mitochondrial solution assessed as complex V activity at 10 to 100 nM incubated for 2 hrs by spectrophotometry. Particulars: Mitochondria, dose 10-100 nM. An outline of the steps:
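Complex V activity measured in bovine heart mitochondria solution with ATP synthase. Compound at 10 and 100 nM; DMSO 1.0% vehicle; oligomycin 12.6 μM as positive control. Incubated 2 h at 25 °C, monitoring absorbance at 340 nm for NADH consumption. n = 3; representative of three experiments; Student's t-test.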

In data set [5] the target is T1, Hypoxia-inducible factor 1-alpha. The data set is described as follows: Inhibition of hypoxia-induced HIF1 alpha transcriptional activity in human HeLa cells assessed as reduction in CA9 mRNA level at 3 uM incubated for 1 hrs under normoxic condition followed by incubation under hypoxic condition for 24 hrs by quantitative RT-PCR analysis. It counts as cell-based. Conditions: time 25.0 hrs.

The target is the same in data set [6]. Kind of data set: Inhibition of hypoxia-induced HIF1 alpha transcriptional activity in human HeLa cells assessed as reduction in VEGF mRNA level at 3 uM incubated for 1 hrs under normoxic condition followed by incubation under hypoxic condition for 24 hrs by quantitative RT-PCR analysis. The format is cell-based. Particulars: time 25.0 hrs.
Data set [7] shares this target. The data set is described as follows: Inhibition of hypoxia-induced HIF1 alpha transcriptional activity in human HeLa cells at 3 uM incubated for 1 hrs under normoxic condition followed by incubation under hypoxic condition for 24 hrs by quantitative RT-PCR analysis. The format is cell-based. Particulars: time 25.0 hrs.
Data set [8] deals with HeLa. The data set is described as follows: Inhibition of mitochondrial complex V in human HeLa cells assessed as reduction in oxygen consumption rate at 0.1 to 1 uM for 1.5 hrs by XF mito stress test assay. It counts as cell-based. Conditions: dose 0.1-1 µM. The method in brief:
as §1

The target of data set [9] is T1, Hypoxia-inducible factor 1-alpha. Kind of data set: Inhibition of hypoxia-induced HIF1 alpha transcriptional activity in human HeLa cells assessed as HIF1alpha protein level incubated for 1 hrs under normoxic condition followed by incubation under hypoxic condition for 24 hrs by Western blotting analysis. Conditions: time 25.0 hrs. The format is cell-based. (In general: In western blotting, separated proteins are transferred to a membrane and probed.)

The next data set relates to HT-1080. The data set is described as follows: Cytotoxicity against human HT-1080 cells assessed as reduction in cell viability incubated for 72 hrs by cell proliferation assay. It counts as functional, cell-based. Particulars: HT-1080, 72 h. An outline of the steps: as §2
Data set [10] addresses ATP synthase F(1) complex catalytic subunit beta, mitochondrial (Bos taurus) (UniProt P00829). The data set is described as follows: Inhibition of ATP5B in bovine heart mitochondrial solution assessed as complex V activity at 12.6 nM incubated for 2 hrs by spectrophotometry. Particulars: Mitochondria. The method in brief: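 Bovine heart mitochondria solution used as the ATP synthase (complex V) source. Compound was incubated 2 h at 25 °C with DMSO at 1.0%. Activity followed as consumption of supplemented NADH by absorbance at 340 nm on a spectrophotometer. Oligomycin was the positive control. n = 3; representative of three independent experiments; Student's t-test.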

Data set [11] in a line: Drug localization in mitochondria of human HeLa cells at 1 uM incubated for 3 hrs by MitoTracker Red CMXRos and Hoechst 33342 staining based assay. It counts as ADME. An outline of the steps: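 HeLa cells exposed 3 h to 1 μM BODIPY-FL fluorescent probe. MitoTracker Red CMXRos (100 nM) and Hoechst 33342 (10 μM) added, then cells fixed and imaged by fluorescence microscopy.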

Turning to `O=C(Nc1ccc(Cl)c(Cl)c1)c1ccn(Cn2cc([N+](=O)[O-])cn2)n1`, in data set [1], the concentration for half-maximal inhibition (IC50) stood at 13 µM.
Regarding `O=C(Nc1ccccc1O)c1ccn(Cn2cc([N+](=O)[O-])cn2)n1`, the IC50 in data set [1] was over 100 µM.
Consider `O=C(Nc1cccc(C(F)(F)F)c1)c1ccn(Cn2cc([N+](=O)[O-])cn2)n1`, for which the IC50 in [1] came to 33 µM.
Turning to `C#CCCCC1(CCC(=O)Nc2cnn(Cn3ccc(C(=O)Nc4ccc(C(F)(F)F)cc4)n3)c2)N=N1`, in data set [2], the result was Active.
With `O=C(Nc1ccc(Br)cc1)c1ccn(Cn2ccc([N+](=O)[O-])c2)n1`, the IC50 in data set [1] came out at 27 µM.
With `O=C(Nc1ccc(Br)cc1)c1ccn(Cn2cccn2)n1`, in data set [1], the IC50 was 66 µM.
On to `O=C(Nc1ccc(Br)cc1)c1ccn(Cn2cnc([N+](=O)[O-])c2)n1`, for which the IC50 in [1] stood at 58 µM.
`O=C(Nc1ccccc1Br)c1ccn(Cn2cc([N+](=O)[O-])cn2)n1`: in [1], the IC50 amounted to 45 µM.
In the case of `CCC(=O)Nc1cnn(Cn2ccc(C(=O)Nc3ccc(C(F)(F)F)cc3)n2)c1`, the inhibition result (with HeLa [3]; in data set [4]; in data set [5]; in data set [6]; in data set [7]; with HeLa [8]) was “Active” in each case. In addition, the IC50 stood at 34.5 µM in the data set on HeLa S3, 1.2 µM in data set [1] and 0.6 µM in the data set with HT-1080. Also, the result in [2] was Active. Also, in data set [9], the inhibition result was “Dose-Dependent Effect”.
In the case of `CCCC(=O)Nc1cnn(Cn2ccc(C(=O)Nc3ccc(C(F)(F)F)cc3)n2)c1`, in data set [1], the IC50 was 1.8 µM.
On the same count and under the same terms, then `O=C(Nc1ccc(F)cc1)c1ccn(Cn2cc([N+](=O)[O-])cn2)n1`, with 28 µM; and `CC(=O)Nc1cnn(Cn2ccc(C(=O)Nc3ccc(Br)cc3)n2)c1`, with 14 µM.
In the case of `Nc1cnn(Cn2ccc(C(=O)Nc3ccc(Br)cc3)n2)c1`, in data set [1], the IC50 turned out to be 20 µM.
In the case of `COc1ccc(NC(=O)c2ccn(Cn3cc([N+](=O)[O-])cn3)n2)cc1`, in [1], the IC50 is over 100 µM.
`O=C(Nc1ccccc1)c1ccn(Cn2cc([N+](=O)[O-])cn2)n1`: the IC50 in data set [1] is over 100 µM.
Consider `O=C(Nc1ccc(Cl)cc1)c1ccn(Cn2cc([N+](=O)[O-])cn2)n1`, for which the IC50 in data set [1] turned out to be 20 µM.
As for `O=C(Nc1ccc(C(F)(F)F)cc1)c1ccn(Cn2cc([N+](=O)[O-])cn2)n1`, the IC50 in [1] is 18 µM.
In the case of `O=C(Nc1cccc(Br)c1)c1ccn(Cn2cc([N+](=O)[O-])cn2)n1`, the IC50 in data set [1] was determined as 35 µM.
Take `CCCNc1cnn(Cn2ccc(C(=O)Nc3ccc(C(F)(F)F)cc3)n2)c1`: the half-maximal inhibitory concentration (IC50) in data set [1] is 1.2 µM.
With `O=C(Nc1ccc(Br)cc1)c1ccn(Cn2cc([N+](=O)[O-])cn2)n1`, in data set [1], the IC50 is 18 µM.
As for `CC(C)c1ccc(NC(=O)c2ccn(Cn3cc([N+](=O)[O-])cn3)n2)cc1`, the IC50 in data set [1] turned out to be 21 µM.
Consider `CC[C@@H]1/C=C/C=C/C[C@H](C)[C@@H](O)[C@](C)(O)C(=O)[C@H](C)[C@@H](O)[C@H](C)C(=O)[C@H](C)[C@@H](O)[C@H](C)/C=C/C(=O)O[C@H]2[C@@H](C)[C@@H](CC1)O[C@@]1(CC[C@@H](C)[C@@H](C[C@@H](C)O)O1)[C@@H]2C`, for which the figures for the IC50 in the data set on HeLa S3 and in the data set on HT-1080 were 5.3 µM and under 0.1 µM, respectively. The inhibition result in [10] was “Active”.
For the compound `O=C(Nc1ccc(Cl)cc1Cl)c1ccn(Cn2cc([N+](=O)[O-])cn2)n1`, the IC50 in data set [1] amounted to 35 µM.
Still for that read-out and setting: under `CC(C)C(=O)Nc1cnn(Cn2ccc(C(=O)Nc3ccc(C(F)(F)F)cc3)n2)c1` stands 6.9 µM; under `O=C(Nc1ccc(F)cc1F)c1ccn(Cn2cc([N+](=O)[O-])cn2)n1`, 81 µM; under `O=C(Nc1ccc(Br)cc1)c1ccn(Cn2ccnc2)n1`, 34 µM.
For `CC(=O)Nc1cnn(Cn2ccc(C(=O)Nc3ccc(C(F)(F)F)cc3)n2)c1`, in [1], the IC50 came out at 5.5 µM.
For `Cc1cc(C)n2c1C=C1C=C(CCC(=O)Nc3cnn(Cn4ccc(C(=O)Nc5ccc(C(F)(F)F)cc5)n4)c3)C=[N+]1[B-]2(F)F`, the Drug uptake result in [11] was “Active”.
With `O=C(Cc1ccccc1)Nc1cnn(Cn2ccc(C(=O)Nc3ccc(C(F)(F)F)cc3)n2)c1`, in data set [1], the IC50 stood at 1.4 µM.
